Experimental data reported in article PMC7781011 (Journal of Inflammation Research, 2020).
Entries after “also recorded” stand apart in the source; their conditions may differ.

Legend:
mouse COX-2 = molecular target: T1, mouse COX-2 (Mus musculus, UniProt Q05769); experiment: Cell-free fluorometric COX-2 assay; type: biochemical
T1 sequence (Q05769 18-604): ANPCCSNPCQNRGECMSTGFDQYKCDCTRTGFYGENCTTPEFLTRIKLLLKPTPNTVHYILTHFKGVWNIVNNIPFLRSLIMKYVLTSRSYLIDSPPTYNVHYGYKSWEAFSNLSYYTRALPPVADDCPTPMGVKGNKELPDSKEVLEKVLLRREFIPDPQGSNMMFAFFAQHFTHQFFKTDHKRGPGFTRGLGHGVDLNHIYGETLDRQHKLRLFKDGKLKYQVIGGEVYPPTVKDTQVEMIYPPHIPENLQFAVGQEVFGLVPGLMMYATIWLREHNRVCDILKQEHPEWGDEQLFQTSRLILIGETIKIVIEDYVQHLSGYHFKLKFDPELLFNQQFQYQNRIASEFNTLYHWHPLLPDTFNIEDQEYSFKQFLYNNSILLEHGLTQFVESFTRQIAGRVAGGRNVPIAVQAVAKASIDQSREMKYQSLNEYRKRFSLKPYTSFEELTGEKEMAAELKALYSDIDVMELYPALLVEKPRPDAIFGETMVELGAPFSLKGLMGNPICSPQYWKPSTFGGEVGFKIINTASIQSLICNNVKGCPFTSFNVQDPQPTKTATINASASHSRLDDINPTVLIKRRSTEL

[1] = tested on: carrageenan-induced hind paw edema of rats; experiment: Carrageenan-induced rat paw edema model; type: in vivo, rat (male Fischer F344); conditions: for TXB2 levels in paw exudates / LTB4 levels in paw exudates / PGE2 levels in paw exudates / PGI2 levels in paw exudates: 400 ppm; for edema inhibition (maximum): 400 ppm in diet (oral), 3 hours after carrageenan injection; for LTB4 levels in paw exudates / PGE2 levels in paw exudates / PGI2 levels in paw exudates: compared to control (vehicle)
How it was run: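 Male F344 rats (350–400 g) fed AIN-76A diet, either control or with compound or reference inhibitor at 400 ppm; separate saline group. 0.1 mL 1% λ-carrageenan in saline injected subplantar into left hind paw, saline into right. Dorsiventral paw thickness by digital caliper before and 1–6 h after injection; % edema inhibition. Paw exudate PGE2, LTB4, TXB2 and PGI2 measured by ELISA. Stomach and organs examined for ulcers.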

human COX-2 [2] = molecular target: T2, human COX-2 (Homo sapiens, UniProt P35354); experiment: Binding assay using isothermal titration calorimetry
T2 sequence (P35354 18-604): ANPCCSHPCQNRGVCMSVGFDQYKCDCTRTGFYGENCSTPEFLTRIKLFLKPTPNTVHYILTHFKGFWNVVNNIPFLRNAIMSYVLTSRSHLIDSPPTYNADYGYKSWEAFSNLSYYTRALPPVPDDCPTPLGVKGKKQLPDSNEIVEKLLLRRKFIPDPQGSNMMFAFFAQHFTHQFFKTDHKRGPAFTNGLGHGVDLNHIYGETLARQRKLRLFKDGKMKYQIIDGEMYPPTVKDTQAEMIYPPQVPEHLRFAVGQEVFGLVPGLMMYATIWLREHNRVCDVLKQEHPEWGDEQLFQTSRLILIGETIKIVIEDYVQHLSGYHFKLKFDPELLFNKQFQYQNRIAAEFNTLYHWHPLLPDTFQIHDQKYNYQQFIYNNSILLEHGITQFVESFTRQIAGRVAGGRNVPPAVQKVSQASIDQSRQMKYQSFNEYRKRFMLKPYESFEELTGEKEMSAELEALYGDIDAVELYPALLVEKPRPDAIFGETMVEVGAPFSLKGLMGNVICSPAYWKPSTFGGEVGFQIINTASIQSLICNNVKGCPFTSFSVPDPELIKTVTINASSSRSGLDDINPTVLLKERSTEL
How it was run: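 Serial injections of test compound (up to 1 mM) into enzyme-containing cell at 1 mM protein, both dissolved in PBS and degassed before use. Titration continued until heat signal approached zero at saturation. Isotherm fitted to obtain dissociation constant KD.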

human COX-2 [3] = molecular target: T2, human COX-2; experiment: Circular dichroism, change in secondary structure; conditions: CD, Human COX-2, LFA-9 10 µM
How it was run: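 Native and compound-treated (0.1–10 µM) enzymes in PBS pH 7.4 at final protein 200 µM. CD spectra corrected by subtracting buffer blanks. Percent change in secondary structure (α-helix, β-sheet) calculated with the CAPITO analysis server.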

rat mPGES-1 = molecular target: T3, rat mPGES-1 (Rattus norvegicus, UniProt Q9JHF3); experiment: Binding assay using isothermal titration calorimetry
T3 sequence (Q9JHF3 1-153): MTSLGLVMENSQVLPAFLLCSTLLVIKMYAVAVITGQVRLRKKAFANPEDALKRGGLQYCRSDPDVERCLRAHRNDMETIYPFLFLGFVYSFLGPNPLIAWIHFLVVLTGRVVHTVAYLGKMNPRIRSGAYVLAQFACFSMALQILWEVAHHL
How it was run: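 Rat mPGES-1 isolated from vas deferens and seminal vesicles. Compound (up to 1 mM) and protein (1 mM) dissolved in PBS and degassed. Serial compound injections made into enzyme cell. KD derived by fitting the binding isotherm.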

[4] = In vitro metabolic stability in activated liver S9 fraction; type: in vitro ADME; conditions: rat liver S9 fraction activated with NADPH, UDPGA, GSH, PAPS; 500 µM
How it was run: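 Mouse or rat liver S9 fraction isolated and activated with NADPH, UDPGA, GSH and PAPS before compound addition. Samples taken at 0, 15, 30, 45 and 60 min. Compound extracted with acetonitrile and quantified by reversed-phase HPLC with PDA detection. Percent remaining calculated from peak areas at 0 and 60 min.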

Row | SMILES | IC50 (mouse COX-2) [nM] | TXB2 levels in paw exudates [1] | edema inhibition (maximum) [1] [%] | LTB4 levels in paw exudates [1] | PGE2 levels in paw exudates [1] | PGI2 levels in paw exudates [1] | Kd (human COX-2 [2]) [mM] | Change in Secondary Structure (human COX-2 [3]) | Kd (rat mPGES-1) [µM] | inhibition of COX-2 activity (mouse COX-2; cell-free, mouse, up to the tested range of 1 mM) | LFA-9 remaining after 60-minutes incubation [4] [%] | gastrointestinal (and other) toxicity ([1]; 400 ppm in diet)
1 | CC1(C)Cc2c(-c3ccccc3)c(-c3ccc(Cl)cc3)c(CC(=O)O)n2C1 [Licofelone, reference compound] | 2010 | reduced | 61.7 | reduced | reduced | reduced | – | – | – | – | – | –
2 | CC1(C)Cc2c(-c3ccccc3)c(-c3ccc(Cl)cc3)c(CC(=O)NCC(=O)O)n2C1 [LFA-9, 2-[[2-[2-(4-chlorophenyl)-6,6-dimethyl-1-phenyl-5,7-dihydropyrrolizin-3-yl]acetyl]amino]acetic acid] | – | maintained homeostasis | 70.4 | reduced | reduced | spared | > 1 | No change in secondary structure | 3.3 | did not show inhibition | 98.3 | did not show any gastrointestinal toxicity; also recorded: did not show any gastrointestinal and any other toxicities
